Test results taken from ChEMBL document CHEMBL4765404, “Identification of benzofused five-membered sultams, potent dual NOD1/NOD2 antagonists in vitro and in vivo” (Eur J Med Chem, 2020).

Molecular target: T1, Nucleotide-binding oligomerization domain-containing protein 2 (Homo sapiens, UniProt Q9HC29)
Test: Antagonist activity at human NOD2 in HEK-Blue hNOD2 cells assessed as secreted alkaline phosphatase reporter activity preincubated for 3 hrs followed by stimulated with MDP for 20 hrs by Spectrophotometer method
Assay type: cell-based
Settings: not given

T1 sequence (Q9HC29 whole entry, the tested form may be a part): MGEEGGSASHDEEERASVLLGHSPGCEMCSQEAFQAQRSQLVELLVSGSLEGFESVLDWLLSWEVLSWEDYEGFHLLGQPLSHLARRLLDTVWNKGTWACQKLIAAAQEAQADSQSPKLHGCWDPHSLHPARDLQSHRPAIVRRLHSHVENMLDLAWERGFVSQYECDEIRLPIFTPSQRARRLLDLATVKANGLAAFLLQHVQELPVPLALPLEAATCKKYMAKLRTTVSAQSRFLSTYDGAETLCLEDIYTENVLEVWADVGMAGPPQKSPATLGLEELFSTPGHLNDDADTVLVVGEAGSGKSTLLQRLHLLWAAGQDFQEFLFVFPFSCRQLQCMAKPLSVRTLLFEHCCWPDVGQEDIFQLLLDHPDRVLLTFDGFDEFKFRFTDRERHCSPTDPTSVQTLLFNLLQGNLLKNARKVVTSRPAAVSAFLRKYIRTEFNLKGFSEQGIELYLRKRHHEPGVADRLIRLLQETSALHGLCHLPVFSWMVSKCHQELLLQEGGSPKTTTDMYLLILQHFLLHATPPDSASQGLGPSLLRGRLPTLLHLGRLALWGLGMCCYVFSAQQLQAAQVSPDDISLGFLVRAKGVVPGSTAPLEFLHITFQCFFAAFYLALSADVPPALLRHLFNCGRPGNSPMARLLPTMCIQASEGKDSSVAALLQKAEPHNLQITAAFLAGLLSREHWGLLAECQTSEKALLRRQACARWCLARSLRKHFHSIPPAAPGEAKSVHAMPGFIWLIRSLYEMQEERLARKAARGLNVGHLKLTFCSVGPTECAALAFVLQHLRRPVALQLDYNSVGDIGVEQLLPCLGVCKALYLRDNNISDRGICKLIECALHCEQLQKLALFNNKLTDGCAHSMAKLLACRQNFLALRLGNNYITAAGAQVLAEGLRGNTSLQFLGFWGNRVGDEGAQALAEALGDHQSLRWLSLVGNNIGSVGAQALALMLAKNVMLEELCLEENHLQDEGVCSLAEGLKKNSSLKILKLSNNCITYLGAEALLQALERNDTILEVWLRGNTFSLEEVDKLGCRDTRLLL

IC50 [µM] | SMILES
1.85 | CCCCOC(=O)CC1c2cc(C)cc(C)c2S(=O)(=O)N1C(=O)c1ccc(C(F)(F)F)cc1 (stereo not drawn)
7.03 | CCCCOC(=O)CC1c2c(OC)ccc(OC)c2S(=O)(=O)N1C(=O)c1ccc(C(F)(F)F)cc1 (stereo not drawn)
2.36 | CCCCOC(=O)CC1c2cccc(C)c2C(=O)N1C(=O)c1ccc(C(F)(F)F)cc1 (stereo not drawn)
1.18 | CCCCOC(=O)CC1c2cccc(C)c2S(=O)(=O)N1C(=O)c1ccc(C(F)(F)F)cc1 (stereo not drawn)
4.05 | CCCCOC(=O)CC1c2c(F)ccc(C)c2S(=O)(=O)N1C(=O)c1ccc(C(F)(F)F)cc1 (stereo not drawn)
3.96 | CCCCOC(=O)CC1c2cc(OC)cc(OC)c2S(=O)(=O)N1C(=O)c1ccc(C(F)(F)F)cc1 (stereo not drawn)
5.74 | CCCCc1noc(CC2c3cccc(C)c3S(=O)(=O)N2C(=O)c2cccc(C(F)(F)F)c2)n1 (stereo not drawn)
1.39 | CCCCOC(=O)CC1c2cccc(Cl)c2S(=O)(=O)N1C(=O)c1ccc(C(F)(F)F)cc1 (stereo not drawn)
1.74 | CCCCOC(=O)CC1c2cccc(C)c2S(=O)(=O)N1C(=O)c1ccc(Cl)cc1 (stereo not drawn)
6.7 | CCCCOC(=O)CC1c2cc(F)cc(C)c2S(=O)(=O)N1C(=O)c1ccc(C(F)(F)F)cc1 (stereo not drawn)
4.65 | Cc1cccc2c1S(=O)(=O)N(C(=O)c1ccc(C(F)(F)F)cc1)C2CC(=O)OC(C)(C)C (stereo not drawn)
0.48 | CCCCOC(=O)CC1c2cccc(C)c2S(=O)(=O)N1C(=O)c1ccccc1C(F)(F)F (stereo not drawn)
0.93 | CCCCOC(=O)CC1c2cccc(C)c2S(=O)(=O)N1C(=O)c1cccc(C(F)(F)F)c1 (stereo not drawn)
9.83 | CCCCOC(=O)CC1c2ccc(Cl)c(C)c2S(=O)(=O)N1C(=O)c1ccc(C(F)(F)F)cc1 (stereo not drawn)
4.29 | CCCCOC(=O)CC1c2cccc(C(=O)OCCCC)c2S(=O)(=O)N1C(=O)c1ccc(C(F)(F)F)cc1 (stereo not drawn)
3.55 | COC(=O)CC1c2cccc(C)c2S(=O)(=O)N1C(=O)c1ccc(C(F)(F)F)cc1 (stereo not drawn)
5.45 | CCCCOC(=O)CC1c2cccc(C)c2S(=O)(=O)N1C(=O)c1ccc(C#N)cc1 (stereo not drawn)
4.65 | CCCCc1nnc(CC2c3cccc(C)c3S(=O)(=O)N2C(=O)c2cccc(C(F)(F)F)c2)o1 (stereo not drawn)

Molecular target: T1, Nucleotide-binding oligomerization domain-containing protein 2
Test: Antagonist activity at human NOD2 in HEK-Blue hNOD2 cells assessed as reduction in secreted alkaline phosphatase reporter activity at 10 uM preincubated for 3 hrs followed by stimulated with MDP for 20 hrs by Spectrophotometer method
Assay type: cell-based
Settings: not given

SMILES | inhibition [%]
Cc1cccc2c1S(=O)(=O)N(C(=O)c1ccc(C(F)(F)F)cc1)C2CC(N)=O (stereo not drawn) | -9.14
Cc1cccc2c1S(=O)(=O)N(C(=O)c1ccc(C(F)(F)F)cc1)C2CC(=O)Nc1ccccc1 (stereo not drawn) | 30.3
Cc1cccc2c1S(=O)(=O)N(C(=O)c1ccc(C(F)(F)F)cc1)C2CC(=O)O (stereo not drawn) | 10.3
CCCCOC(=O)CC1c2cccc(C)c2S(=O)(=O)N1C(=O)/C=C/c1ccc(Cl)cc1 (stereo not drawn) | 35
CCCCOC(=O)CC1c2cccc(C)c2S(=O)(=O)N1CC(=O)c1ccc(C(F)(F)F)cc1 (stereo not drawn) | 7.2
CCCCNC(=O)CC1c2cccc(C)c2S(=O)(=O)N1C(=O)c1ccc(C(F)(F)F)cc1 (stereo not drawn) | 17.7
CCCCOC(=O)/C=C/c1cc(C)cc2c1S(=O)(=O)N(C(=O)c1ccc(C(F)(F)F)cc1)C2CC(=O)OCCCC (stereo not drawn) | 31.4
CCCCOC(=O)/C=C1\c2cccc(C)c2S(=O)(=O)N1C(=O)c1ccc(C(F)(F)F)cc1 | 54.4

Continued, values first:

inhibition [%] | SMILES
1.83 | CCCCOC(=O)CC1c2cccc(C)c2S(=O)(=O)N1C(=O)c1ccco1 (stereo not drawn)
6.59 | CCCCOC(=O)CC1c2cccc(C)c2S(=O)(=O)N1C(C)=O (stereo not drawn)
4.63 | CCCCOC(=O)CC1c2cccc(C)c2S(=O)(=O)N1C (stereo not drawn)
24.3 | CCCCOC(=O)CC1c2cccc(C)c2S(=O)(=O)N1C(=O)c1ccccc1 (stereo not drawn)
20.6 | CCCCOC(=O)CC1c2cccc(C)c2S(=O)(=O)N1/C=C\C(=O)OCC (stereo not drawn)
-1 | CCCCOC(=O)CC1c2cccc(C)c2S(=O)(=O)N1CC (stereo not drawn)
9.07 | CCCCOC(=O)CC1c2cccc(C)c2S(=O)(=O)N1CCCC (stereo not drawn)
-0.67 | CCCCOC(=O)CC1c2cccc(C)c2S(=O)(=O)N1C(=O)OC (stereo not drawn)
5.52 | C=CCN1C(CC(=O)OCCCC)c2cccc(C)c2S1(=O)=O (stereo not drawn)
5.29 | CCCCOC(=O)CC1c2cccc(C)c2S(=O)(=O)N1S(C)(=O)=O (stereo not drawn)

Same assay, conditions: filed as antagonist

SMILES | inhibition [%]
CCCCOC(=O)CC1c2cccc(C)c2S(=O)(=O)N1Cc1ccc(C(F)(F)F)cc1 (stereo not drawn) | 42.5
CCCCOC(=O)CC1c2cccc(C)c2S(=O)(=O)N1NC(=O)c1ccc(C(F)(F)F)cc1 (stereo not drawn) | 60
CCCCOCCC1c2cccc(C)c2S(=O)(=O)N1C(=O)c1ccc(C(F)(F)F)cc1 (stereo not drawn) | 45.9

Other lines, results leading:

inhibition [%] | SMILES
41.4 | CCCCOC(=O)CC1c2cccc(C)c2S(=O)(=O)N1Cc1ccccc1 (stereo not drawn)
55.5 | CCCCOC(=O)CC1c2cccc(C)c2S(=O)(=O)N1C(=O)c1ccc(C)cc1 (stereo not drawn)

System: not listed separately
Test: Cytotoxicity against human HEK-Blue hNOD2 cells assessed as cell viability measured by SRB assay
Assay type: cell-based
Settings: not given
Outline: (§1)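 Run on the same HEK-Blue hNOD1 (C12-iE-DAP 50 ng/mL) or hNOD2 (MDP 100 ng/mL) wells after SEAP readout, following 3 h compound plus 20 h stimulation. Cells fixed in 80% TCA, 4 °C, 1 h; SRB in 1% acetic acid, 10 min; washed, dried; dye dissolved in 10 mM Tris base; A515. Growth inhibition = (C−T)/C × 100, n = 3.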

SMILES | Activity
CCCCOC(=O)CC1c2cccc(C)c2S(=O)(=O)N1C(=O)c1cccc(C(F)(F)F)c1 (stereo not drawn) | Non-Toxic

System: not listed separately
Test: Cytotoxicity against human HEK-Blue hNOD1 cells assessed as cell viability measured by SRB assay
Assay type: cell-based
Settings: not given
Outline: as §1

SMILES | Activity
CCCCOC(=O)CC1c2cccc(C)c2S(=O)(=O)N1C(=O)c1cccc(C(F)(F)F)c1 (stereo not drawn) | Non-Toxic
